Test results published in ChEMBL document CHEMBL2093137, “WHO-TDR NTD Screening”.
In brackets after ≈: the same amount, converted by molar mass.

Tests used:
Plasmodium falciparum K1 = assay: WHO-TDR: Malaria; format: functional, organism-based, Homo sapiens; details: Erythrocyte
In short: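 Following previously published standard procedures, with a reference drug serving as positive control, compounds were tested on the Plasmodium falciparum K1 strain inside human red blood cells. The 10,000-compound diverse set came from Life Chemicals after filtering for drug-likeness and reactive groups. Potency against the parasite appears as IC50.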

[1] = system: Trypanosoma brucei brucei; assay: WHO-TDR: Human African Trypanosomiasis (HAT); format: functional, organism-based; details: Squib-427
In short: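 Bloodstream forms of the Trypanosoma brucei Squib 427 strain were tested in a whole-organism screen with a diverse library from Life Chemicals of 10,000 compounds. Before screening, the library was filtered for drug-likeness and for reactive groups. The assay used previously published standard procedures and included reference drugs as positive controls. Potency against the parasite is expressed as IC50.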

Trypanosoma cruzi = assay: WHO-TDR: Chagas disease; format: functional, organism-based, Homo sapiens; details: MRC5
In short: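 A diverse library of 10,000 compounds from Life Chemicals, filtered for drug-likeness and reactive groups, was screened against intracellular amastigotes of Trypanosoma cruzi Tulahuen CL2 beta-galactosidase strain. The parasites were grown in MRC-5SV2 human lung fibroblast host cells, and a reference drug served as positive control under previously published standard procedures. Antiparasitic potency is given as IC50.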

[2] = WHO-TDR: Cytotoxicity; format: toxicity, cell-based; details: human, MRC5 cells
Schistosoma mansoni = assay: WHO-TDR: Schistosomiasis; format: functional; parameters: concentration or dose not given beside the values
In short: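 In this whole-organism assay, larval and/or adult worms of Schistosoma mansoni (Puerto Rican strain) were exposed to compounds from a diverse Life Chemicals library of 10,000 members. A reference drug served as positive control. Activity is stated as percent inhibition and IC50.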

Brugia malayi = assay: WHO-TDR: Lymphatic Filariasis; format: functional; parameters: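 tested at 10 µM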
In short: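 In a whole-organism assay, Brugia malayi microfilariae were screened against a diverse Life Chemicals library that had been filtered for drug-likeness and reactive groups. That library comprised 10,000 compounds. Activity is expressed as percent inhibition and as IC50.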

Onchocerca ochengi = assay: WHO-TDR: Onchocerciasis; format: functional; parameters: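 at 12.5 µM on microfilariae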
In short: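 Microfilariae of Onchocerca ochengi or Onchocerca lienalis, animal pathogens standing in for the human parasite, were exposed to compounds in a whole-organism screen. The compounds came from a 10,000-compound diverse Life Chemicals library filtered for drug-likeness and reactive groups. Results are expressed as percent inhibition and IC50.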

Leishmania infantum = assay: WHO-TDR: Leishmaniasis; format: functional, organism-based, Mus musculus; details: Macrophage
In short: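 Following previously published standard procedures, a whole-organism screen was run on Leishmania infantum MHOM/MA(BE)/67 amastigotes within murine peritoneal macrophages, with a reference drug as positive control. The 10,000 compounds tested formed a diverse Life Chemicals library filtered for drug-likeness and reactive groups. Potency against the parasite is reported as IC50.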

Row | SMILES | IC50 (Plasmodium falciparum K1) | IC50 [1] | IC50 (Leishmania infantum) | IC50 (Trypanosoma cruzi) | IC50 [2] | % Inhibition (Schistosoma mansoni) | % Inhibition (Brugia malayi) | % Inhibition (Onchocerca ochengi)
1 | Cc1ccc(-n2ncc3c(=O)[nH]c(-n4nc(C)cc4NC(=O)C4CC4)nc32)cc1 | 0.637 µg/mL (≈ 1.64 µM) | 0.378 µg/mL (≈ 0.971 µM) | 0.313 µg/mL (≈ 0.804 µM) | 0.214 µg/mL (≈ 0.55 µM) | 0.591 µg/mL (≈ 1.52 µM) | 0% | 0% | 100%
2 | Cc1cc(C(=O)Nc2nnc(-c3ccco3)o2)on1 | > 7.81 µg/mL | > 7.81 µg/mL | > 7.81 µg/mL | > 7.81 µg/mL | > 7.81 µg/mL | 25% | 20% | 100%
3 | O=C(Nc1nc2c(s1)CCCC2)C1CCN(S(=O)(=O)c2ccc(F)cc2)CC1 | > 12.7 µg/mL | 4.07 µg/mL (≈ 9.6 µM) | > 12.7 µg/mL | 2.79 µg/mL (≈ 6.58 µM) | > 12.7 µg/mL | 0% | 0% | 100%
4 | O=S(=O)(NCC(c1cccs1)N1CCOCC1)c1ccc(Cl)cc1 (stereo unspecified) | > 11.6 µg/mL | > 11.6 µg/mL | > 11.6 µg/mL | > 11.6 µg/mL | > 11.6 µg/mL | 0% | 0% | 100%
5 | O=C(Nc1nnc(-c2ccc(Br)s2)o1)c1ccno1 | > 10.2 µg/mL | > 10.2 µg/mL | 0.331 µg/mL (≈ 0.97 µM) | > 10.2 µg/mL | > 10.2 µg/mL | 16.7% | 0% | 0%
6 | Cc1ccc(S(=O)(=O)N(C)CC(O)COc2c(C)cc(C)cc2C)cc1 (stereo unspecified) | > 11.3 µg/mL | 9.55 µg/mL (≈ 25.3 µM) | > 11.3 µg/mL | 3.81 µg/mL (≈ 10.1 µM) | > 11.3 µg/mL | 0% | 0% | 100%
7 | Cc1ccc(NC(=O)N2CCN(c3ccc(Nc4cccnc4)nn3)CC2)cc1C | > 12.1 µg/mL | > 12.1 µg/mL | > 12.1 µg/mL | > 12.1 µg/mL | > 12.1 µg/mL | 0% | 0% | 100%
8 | Cc1noc(C)c1CCc1nc(-c2ccc(Cl)cc2)no1 | 4.72 µg/mL (≈ 15.5 µM) | > 9.11 µg/mL | > 9.11 µg/mL | 2.88 µg/mL (≈ 9.49 µM) | 3.27 µg/mL (≈ 10.8 µM) | 0% | 0% | 100%
9 | O=S(=O)(NCCNc1ccc(Nc2ccncc2)nn1)c1cc(Cl)ccc1Cl | 9.79 µg/mL (≈ 22.3 µM) | > 13.2 µg/mL | > 13.2 µg/mL | > 13.2 µg/mL | > 13.2 µg/mL | 0% | 0% | 100%

Further lines, with some results ahead:

Row | IC50 (Plasmodium falciparum K1) | IC50 [1] | IC50 (Leishmania infantum) | SMILES | IC50 (Trypanosoma cruzi) | IC50 [2] | % Inhibition (Schistosoma mansoni) | % Inhibition (Brugia malayi) | % Inhibition (Onchocerca ochengi)
10 | 0.573 µg/mL (≈ 1.39 µM) | 4.31 µg/mL (≈ 10.4 µM) | > 13.5 µg/mL | CCOc1cccc2sc(N(CCCn3ccnc3)C(=O)c3cccs3)nc12 | 4.08 µg/mL (≈ 9.88 µM) | 5.87 µg/mL (≈ 14.2 µM) | 0% | 0% | 100%
11 | > 10.1 µg/mL | 3.22 µg/mL (≈ 9.6 µM) | > 10.1 µg/mL | O=S(=O)(CCCOc1ccc(F)cc1)N1CCc2ccccc21 | 3.09 µg/mL (≈ 9.2 µM) | > 10.1 µg/mL | 0% | 0% | 100%
12 | > 12.6 µg/mL | > 12.6 µg/mL | > 12.6 µg/mL | CCC(C(=O)Nc1cc(-c2cn3nc(OC)ccc3n2)ccc1Cl)c1ccccc1 (stereo unspecified) | 8.38 µg/mL (≈ 19.9 µM) | > 12.6 µg/mL | 0% | 0% | 100%
13 | 1.27 µg/mL (≈ 3.04 µM) | 5.19 µg/mL (≈ 12.4 µM) | > 16.2 µg/mL | Cc1ccc(S(=O)(=O)N(CC(O)CNCc2ccco2)c2ccc(F)cc2)cc1 (stereo unspecified) | 5.67 µg/mL (≈ 13.5 µM) | > 16.2 µg/mL | 0% | 0% | 100%
14 | > 12.7 µg/mL | > 12.7 µg/mL | > 12.7 µg/mL | CCOc1ccc(-c2ccc(=O)n(CCCC(=O)Nc3ccccc3SC)n2)cc1 | 8.92 µg/mL (≈ 21.1 µM) | > 12.7 µg/mL | 0% | 0% | 100%
15 | > 13.2 µg/mL | > 13.2 µg/mL | 0.427 µg/mL (≈ 0.971 µM) | O=C(NCCNC(=O)c1cccc(Cl)c1)c1ccc(NC(=O)c2ccc(F)cc2)cc1 | > 13.2 µg/mL | > 13.2 µg/mL | 0% | 0% | 0%
16 | > 12.3 µg/mL | > 12.3 µg/mL | > 12.3 µg/mL | NC(=O)CSc1nc(-c2ccccc2)c(NC(=O)c2cc3ccccc3o2)s1 | > 12.3 µg/mL | > 12.3 µg/mL | 25% | 33.33% | 100%
17 | 7.26 µg/mL (≈ 16.9 µM) | 4.08 µg/mL (≈ 9.49 µM) | > 12.9 µg/mL | O=c1c2nccnc2n(Cc2cccc(C(F)(F)F)c2)c(=O)n1Cc1ccc(F)cc1 | 1.19 µg/mL (≈ 2.76 µM) | 10 µg/mL (≈ 23.2 µM) | 25% | 0% | 100%
18 | 4.49 µg/mL (≈ 8.71 µM) | > 15.5 µg/mL | > 15.5 µg/mL | CS(=O)(=O)c1ccc2nc(N(Cc3cccnc3)C(=O)c3cccc(Oc4ccccc4)c3)sc2c1 | 0.275 µg/mL (≈ 0.533 µM) | > 15.5 µg/mL | 0% | 0% | 0%
19 | > 10 µg/mL | > 10 µg/mL | > 10 µg/mL | CCn1ccc(C(=O)Nc2ccc(C)cc2C(=O)c2ccccc2)n1 | > 10 µg/mL | > 10 µg/mL | 0% | 0% | 100%
20 | 4.75 µg/mL (≈ 13.1 µM) | > 10.9 µg/mL | > 10.9 µg/mL | Cc1cccc(Nc2ccc(NCCNC(=O)Nc3ccccc3)nn2)n1 | > 10.9 µg/mL | 10.4 µg/mL (≈ 28.7 µM) | 0% | 0% | 100%
21 | > 11.7 µg/mL | > 11.7 µg/mL | > 11.7 µg/mL | O=C(CSc1ccc(NC(=O)c2cccs2)nn1)c1ccc(Cl)cc1 | > 11.7 µg/mL | 3.14 µg/mL (≈ 8.05 µM) | 0% | 0% | 100%
22 | > 12.6 µg/mL | > 12.6 µg/mL | 0.408 µg/mL (≈ 0.97 µM) | CCCc1nnc(NC(=O)CSc2ccc(NC(=O)c3cccs3)nn2)s1 | > 12.6 µg/mL | > 12.6 µg/mL | 0% | 0% | 0%
